Assay outcomes (PubChem BioAssay)
In the library only some 3% were active in any assay of this set; here they are far more common.
TRPC6 act: mouse TRPC6 channel activators, primary screen, cell-based, HEK293, membrane potential dye; 0.13% of 310,000 active; B-score at 10 µM; HEK293-TRPC6 membrane potential dye fluorescence; active compounds read high;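 active means B-score of the integrated fluorescence ratio above library mean plus 3 SD, and starting fluorescence ratio within library mean plus 5 SD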;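 further: higher score means more depolarization so channel activation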
TRPC4 PAM: positive allosteric modulators of TRPC4, primary screen, cell-based, mouse TRPC4beta, HEK293 mu-opioid, Fluo-4 calcium | Short transient receptor potential channel 4 (Mus musculus), Q9QUQ5 | DAMGO EC20, Fluo-4 Ca2+ flux; active compounds read high | B-score at 10 µM | 0.42% of 310,000 active | AID 2227, 2009;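 active means B-score of calcium response area above 5 SD of library B-scores, with initial fluorescence ratio within 5 SD of library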;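 further: B-score of integrated fluorescence ratio over time as area under calcium response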
TRPC4 inh: inhibitors of mouse TRPC4 channel, primary screen, Fluo4 calcium, HEK293 TRPC4beta/mu-opioid cells; 0.39% of 300,000 active; Short transient receptor potential channel 4 (Mus musculus), Q9QUQ5; B-score at 10 µM; DAMGO-evoked Fluo4 calcium flux; active compounds read low;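 active means B-score over 3 SD under the library average, no early fluorescence shift, positive overall ratio signal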
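Material: HEK293 cells with stable TRPC4beta plus mu-opioid receptor expression / Probe or stimulus: DAMGO in two steps, submaximal then maximal / Compound: single concentration per test compound / Technique: kinetic Fluo4 fluorescence imaging of calcium influx / Read-out: per-well B score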
TRPC4 agonist: activators of mouse TRPC4 channel, primary screen, Fluo4 calcium, HEK293 TRPC4beta/mu-opioid cells; AID 2237, 2010; Short transient receptor potential channel 4 (Mus musculus), Q9QUQ5; 0.49% of 310,000 active; B-score at 10 µM; Fluo4 calcium fluorescence; active compounds read high;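 active means B-score above 5 SD of library B-scores, and initial fluorescence ratio not above library mean plus 5 SD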;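 further: positive B-score marks a calcium rise read as TRPC4 activation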
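Test system: HEK293 cells stably co-expressing mouse TRPC4beta and mu-opioid receptor | Schedule: Fluo4 dye loading 45 min at room temperature, 110 s recording | Measured by: Kinetic Fluo4 calcium fluorescence, 5 s baseline at 1 Hz | Evaluation: B score of integrated ratio | Controls: Buffer (low) and maximal DAMGO (high)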
TRPC6 inhibitor: mouse TRPC6 channel inhibitors, primary screen, cell-based, HEK293, membrane potential dye | 1.1% of 310,000 active | AID 2553, 2010 | ACh-evoked depolarization; active compounds read low | Short transient receptor potential channel 6 (Mus musculus), Q61143 | B-score at 10 µM;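 active means B-score under library mean minus 3 SD, initial fluorescence not abnormally high, positive integrated signal ratio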;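 further: B-score derived from integrated fluorescence ratio over the kinetic read; more negative B-score means stronger inhibition of depolarization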
Kir21 block: inhibitors of mouse Kir2.1 inward-rectifier potassium channel. B-score at 10 µM. HEK293-Kir2.1, FluxOR thallium flux fluorescence; active compounds read low. 0.85% of 310,000 active;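 active means fluorescence ratio B-score at or below minus 3 SD of library scores, with starting-brightness B-score within 2 SD, cut at about -4.2 in these data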;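 further: channel flux triggered by added potassium and thallium sulfate stimulus; B-score of peak minus minimum fluorescence over baseline after thallium stimulus; more negative B-score means stronger Kir2.1 block with less thallium influx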
Target sequence (P35561 whole entry, looked up): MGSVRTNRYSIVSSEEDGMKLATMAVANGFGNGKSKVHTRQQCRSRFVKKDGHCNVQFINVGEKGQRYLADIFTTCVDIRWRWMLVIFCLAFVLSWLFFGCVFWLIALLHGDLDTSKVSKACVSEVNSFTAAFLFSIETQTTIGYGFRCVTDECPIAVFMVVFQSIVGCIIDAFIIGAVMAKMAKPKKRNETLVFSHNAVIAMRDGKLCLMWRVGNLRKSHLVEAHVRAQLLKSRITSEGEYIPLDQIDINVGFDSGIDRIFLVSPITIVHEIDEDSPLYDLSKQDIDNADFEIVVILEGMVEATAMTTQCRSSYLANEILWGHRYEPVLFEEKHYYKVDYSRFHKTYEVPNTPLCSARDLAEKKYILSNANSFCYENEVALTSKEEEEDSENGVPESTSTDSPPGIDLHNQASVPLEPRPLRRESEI
TRPC4 sel inh 2: second check of whether TRPC6 inhibitors also affect mouse TRPC4. shares compounds with TRPC6 inhibitor. HEK293 TRPC4/MOR, membrane potential dye fluorescence; channel activated by saturating DAMGO dose. inhibition, % at 10 µM. 42% of 920 active. AID 2776;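 active means compounds whose fluorescence signal differed from control wells by over 3 SD, either direction, in both duplicate plates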
TRPC4 spec: mouse TRPC4 modulation by TRPC6 hits, confirmation, selectivity assay for TRPC6 inhibitor project, cell-based, HEK293 TRPC4/mu-opioid, membrane potential dye. activity change, negative = inhibition, % at 10 µM. shares compounds with TRPC6 inhibitor. membrane potential fluorescence. 61% of 920 active;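 active means rise or fall in signal beyond 3 SD of buffer-only wells in both replicate plates, either sign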;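 further: integrated kinetic ratio of fluorescence range over baseline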
HEK293 MPD ctr 2-1: nonspecific membrane potential effects, parental HEK293, confirmation, counter-screen for TRPC6 inhibitor project, cell-based, second counter screen; shares compounds with TRPC6 inhibitor; parental HEK293 membrane potential dye fluorescence; maximal acetylcholine challenge after compound addition; signal change vs control, % at 10 µM; 31% of 920 active; AID 2779, 2010;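 active means membrane potential signal moving either way by over 3 SD of the maximum-effect control, in both duplicate plates, meaning non-specific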
HEK293 MPD ctr-1: membrane potential modulation in parental HEK293, confirmation, counter-screen for TRPC6 inhibitor project, cell-based | shares compounds with TRPC6 inhibitor | parental HEK293 membrane potential dye fluorescence | membrane potential signal change, % at 10 µM | 60% of 920 active;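 active means membrane potential signal shifting up or down by more than 3 SD of buffer-only wells, on both duplicate plates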
HEK293 MPD ctr-2: parental HEK293 membrane potential modulation, confirmation, counter-screen for TRPC6 modulator project, cell-based; shares compounds with TRPC6 inhibitor; membrane potential signal change, % at 10 µM; 51% of 2,400 active; membrane potential dye fluorescence;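 active means membrane potential signal moves up or down beyond 5 SD from buffer-only wells, on both duplicate plates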
HEK293 MPD ctr 2-2: second check of TRPC6 modulator effects in parental HEK293 cells; 14% of 2,400 active; shares compounds with TRPC6 inhibitor; membrane potential dye fluorescence; after compound, maximal acetylcholine stimulation; inhibition, % at 10 µM;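 active means membrane potential signal drops by more than 5 SD from the mean control signal, in both duplicate plates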;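 further: plate controls were acetylcholine ECmax control wells for no effect and buffer only wells for full effect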
TRPC4/MOR mod: TRPC4 modulation by TRPC6 hit compounds, confirmation, selectivity assay for TRPC6 modulator project, cell-based, HEK293 TRPC4/mu-opioid, membrane potential dye, mouse. shares compounds with TRPC6 inhibitor. membrane potential fluorescence. percent change from control (negative = decrease, positive = increase), % at 10 µM. 69% of 2,400 active;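 active means membrane potential signal moved up or down beyond 5 SD of buffer control wells, in both duplicate plates, actives on both sides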;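 further: plate controls were assay buffer wells for no effect and DAMGO maximal-effect wells for full effect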
TRPC4/MOR inh 2: mouse TRPC4 off-target activity of TRPC6 modulators, second screen; shares compounds with TRPC6 inhibitor; HEK293 TRPC4/mu-opioid, membrane potential dye fluorescence; stimulated with maximal-effect DAMGO; inhibition, % at 10 µM; 55% of 2,400 active; AID 488928;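 active means drop in membrane potential signal beyond 5 SD of the control wells in both duplicate plates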;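 further: TRPC4 counter screen for TRPC6 hits run under conditions tuned for TRPC6 not TRPC4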
TRPC6 inh conf: mouse TRPC6 channel inhibitors, confirmation, HEK293 cells, membrane potential dye, duplicate | shares compounds with TRPC6 inhibitor | ACh-evoked depolarization | inhibition, % at 10 µM | 43% of 3,300 active | AID 488960, 2010;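 active means fluorescence ratio falls more than 5 SD below the full-stimulation control mean, in both duplicate runs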;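 further: integrated fluorescence ratio of peak minus minimum over baseline after agonist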
TRPC6 act confirm: mouse TRPC6 channel activators, confirmation, HEK293 cells, membrane potential dye, duplicate; shares compounds with TRPC6 inhibitor; HEK293-TRPC6 membrane potential dye fluorescence, FDSS; activation, % at 10 µM; 11% of 2,800 active; AID 488961, 2010;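 active means ratio signal rise beyond 5 SD above unstimulated control wells' mean, seen in both duplicate runs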;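 further: plate controls were buffer EC0 wells for no effect and acetylcholine ECmax response for full effect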
* marks the source's active call; other numbers are inactive results; i = inactive; x = no result shown.

SMILES	TRPC6 act	TRPC4 PAM	TRPC4 inh	TRPC4 agonist	TRPC6 inhibitor	Kir21 block	HEK293 MPD ctr-2	HEK293 MPD ctr 2-2	TRPC4/MOR mod	TRPC4/MOR inh 2	TRPC6 inh conf	TRPC6 act confirm	others
C[n+]1ccccc1/C=C/c1ccc(F)c(F)c1	i	i	i	i	-7.2*	-0.91	x	x	x	x	80%*	i	TRPC4 sel inh 2=i;TRPC4 spec=-34%*;HEK293 MPD ctr 2-1=34%*;HEK293 MPD ctr-1=-596%*
Cc1cc(C)c2sc(N(CCCN(C)C)C(=O)c3ccc(Br)s3)nc2c1	i	i	i	i	-9.6*	-4	x	x	x	x	78%*	i	TRPC4 sel inh 2=35%*;TRPC4 spec=-17%*;HEK293 MPD ctr 2-1=i;HEK293 MPD ctr-1=i
COC(=O)c1[nH]c2ccccc2c1NC(=O)CN1CCN(Cc2ccc3c(c2)OCO3)CC1	i	i	i	i	-5.6*	1	i	i	i	66%*	57%*	i
COc1ccc(-c2csc(NC(=O)c3ccccc3Br)c2C(=O)O)cc1	i	i	i	i	i	1.1	x	x	x	x	x	x
CN1CCc2c(C#N)c(N3CCOCC3)nc(NCC3CCCO3)c2C1 (stereo not drawn)	i	i	i	i	i	3.1	x	x	x	x	x	x
CN(C)CCCNC(=O)N1c2ccccc2C=Cc2ccccc21	i	i	i	i	-5.3*	1.9	i	i	i	i	66%*	i
Cc1ccc(C(=O)N/C(=C\c2cccc([N+](=O)[O-])c2)C(=O)NC(Cc2ccccc2)C(=O)O)cc1 (stereo not drawn)	i	i	i	i	i	1.2	x	x	x	x	x	x
CCOc1ccc(S(=O)(=O)N(CC(=O)N/N=C/c2ccc(-c3ccc([N+](=O)[O-])cc3)o2)c2ccccc2)cc1	i	i	i	i	-5.1*	-0.18	i	i	i	i	i	x
COc1cc(/C=C2/C(=O)N(c3ccc(Br)cc3)N=C2C)cc(OC)c1OC	i	i	i	i	-5.4*	-0.1	i	i	i	i	i	i
COc1cccc(/C=C/C(=O)OCC(=O)NCCc2ccccc2)c1	i	i	i	i	i	-0.4	x	x	x	x	x	x
CN1CCc2c(sc(NC(=O)c3ccc(S(=O)(=O)N4CCOCC4)cc3)c2C(N)=O)C1	i	i	i	i	-7.6*	-2.9	-258%*	i	-51%*	35%*	i	i
CN(Cc1ccco1)S(=O)(=O)c1csc(C(N)=O)c1	i	i	i	i	i	0.03	x	x	x	x	x	x
CC(C)NCC(O)Cn1c2c(c3ccccc31)CCc1c-2cnn1-c1ccccc1 (stereo not drawn)	i	i	i	i	-10*	-6.1*	x	x	x	x	85%*	i	TRPC4 sel inh 2=28%*;TRPC4 spec=-23%*;HEK293 MPD ctr 2-1=40%*;HEK293 MPD ctr-1=-326%*
CN1C2CCC1CC(NS(=O)(=O)c1ccc(C#N)cc1)C2 (stereo not drawn)	i	i	i	i	i	-0.01	x	x	x	x	x	x
Nc1cc(=O)[nH]n1C1CCCCC1	i	i	i	i	i	-0.59	x	x	x	x	x	x
COCCOC(=O)C(C#N)c1nc2ccccc2nc1N1CCN(Cc2ccccc2)CC1 (stereo not drawn)	i	i	i	i	-6.2*	0.05	i	i	i	36%*	i	i
Cc1cccc(-c2nc(NCCCN(C)C)c3ccccc3n2)c1	i	i	i	i	-7.9*	-0.44	x	x	x	x	76%*	i	TRPC4 sel inh 2=50%*;TRPC4 spec=-20%*;HEK293 MPD ctr 2-1=i;HEK293 MPD ctr-1=-242%*
CCN(CC)CCCN(C(=O)c1cccs1)c1nc(-c2ccc(OC)cc2)cs1	i	i	i	i	i	-4.1	x	x	x	x	x	x
